This note sets out measurements from ChEMBL document CHEMBL1131374, “Inhibition of Fc epsilon RI-mediated activation of mast cells by 2,3,4-trihydropyrimidino[2,1-a]isoquinolines” (J Med Chem, 1998).

Series [1] in a line: The Hexosaminidase release concentration in CPII mouse mastcells transfected with TNF-alpha 3' reporter gene plasmid was measured. The format is functional.
The nature of series [2]: (§1) The Inhibitory potency on CPII mouse mastcells transfected with TNF-alpha 3' reporter gene plasmid was measured by reporter gene assay. The format is functional.
Series [3] is described as follows: The cell toxicity on CPII mouse mast cells transfected with TNF-alpha 3' nontranslated sequences reporter gene plasmid. Type of series: cell-based. To be noted: read-out: TC50 (the source's name).
The nature of series [4]: as §1. The format is functional. In short, it runs like this:
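Clone 12: CPII cells stably carrying a TNFα promoter–luciferase–TNFα 3′ construct. Cells exposed to compound 1 h, then triggered with (dinitrophenyl)albumin/anti-dinitrophenyl-IgE complex. Luciferase read after 6 h incubation. Screening single dose 10 μM; a hit was over 50% inhibition of induction with under 20% toxicity.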
The source holds these as a separate data set.

For the compound `CC(C)(C)c1ccc(C2=Cc3ccc(N(Cc4ccccc4)Cc4ccccc4)cc3C3=NCCCN23)cc1`, the IC50 in series [1] and in series [2] was 0.6 µM in each case. Moreover, the CC50 in series [3] amounted to 2.6 µM.
As to `CC(C)(C)c1ccc(C2=Cc3ccc(NC(=O)Cc4ccccn4)cc3C3=NCCCN23)cc1`, the IC50 in series [1] and in series [2] was 4.8 µM each time. Further, the CC50 in series [3] worked out at 8.8 µM.
Regarding `CC(C)(C)c1ccc(C2=Cc3ccccc3C3=NCCCN23)cc1`, the results for the IC50 in series [1] and in series [2] were 0.7 µM and 0.9 µM, respectively. The CC50 in series [3] amounted to 5.7 µM.
`CC(C)(C)c1ccc(C2=C(Cc3ccccc3)c3ccccc3C3=NCCCN32)cc1`: the values for the IC50 in series [1] and in series [2] were 2.9 µM and 2 µM, respectively. The CC50 in series [3] came out at 5 µM.
For `CC(C)(C)c1ccc(C2=Cc3ccc(N/C(S)=N/C4CCCCC4)cc3C3=NCCCN23)cc1` the same measures were 3.3 µM, 2.6 µM and 9.9 µM.
Regarding `CCOc1ccc(CC2=C(CCCc3cccc4ccccc34)N3CCCN=C3c3ccccc32)cc1`, the results for the IC50 in series [1] and in series [2] were 3.5 µM and 1.5 µM, respectively. For the same compound, the CC50 in series [3] was 5.5 µM.
For `C1=C(c2ccc(OCc3ccccc3)cc2)N2CCCN=C2c2ccccc21` the same measures were 0.9 µM, 0.8 µM and 3.5 µM.
As for `N[C@@H](Cc1ccccc1)C1=Cc2ccccc2C2=NCCCN12`, the concentration for half-maximal inhibition (IC50) is above 25 µM in series [1] and above 10 µM in series [2]. The CC50 in series [3] was above 25 µM.
Take `CCCCC1=C(c2ccc(C(C)(C)C)cc2)N2CCCN=C2c2ccccc21`: the IC50 in series [1] amounted to 0.6 µM; in series [2], 0.3 µM. Besides, the CC50 in series [3] stood at 2.1 µM.
In the case of `C1=C(Cc2ccccc2)c2ccccc2C2=NCCCN12`, the IC50 in series [4] and in series [1] was above 10 µM in each case. Besides, in series [3], the CC50 was above 10 µM.
Regarding `C1=C(c2ccccc2)N2CCCN=C2c2ccccc21`, the results for the IC50 in series [4] and in series [1] were above 10 µM and 12 µM, respectively. Further, the CC50 in series [3] is above 10 µM.
Take `CC(C)(C)c1ccc(C2=Cc3ccc(NC(=O)Nc4ccc(Cl)cc4Cl)cc3C3=NCCCN23)cc1`: the IC50 in series [1] came to 17 µM; in series [2], 3.3 µM. For the same compound, the CC50 in series [3] was found to be 5.8 µM.
With `CCCCCCC1=Cc2ccccc2C2=NCCCN12`, the IC50 in series [4] was above 10 µM; in series [1], 4.5 µM. Besides, the CC50 in series [3] was above 10 µM.
On to `C1=C(c2ccc(CCc3ccccc3)cc2)N2CCCN=C2c2ccccc21`, for which the IC50 in series [4] was found to be 0.7 µM; in series [1] it was 0.5 µM. The CC50 in series [3] is 2.1 µM.
Regarding `CCOc1ccc(CC2=C(c3ccc(CCc4ccccc4)cc3)N3CCCN=C3c3ccccc32)cc1`, the IC50 in series [1] is 2.6 µM; in series [2], 0.9 µM. Besides, the CC50 in series [3] was 9 µM.
The matching figures for `C[Si](C)(C)c1ccc(C2=C(Cc3ccccc3)c3ccccc3C3=NCCCN32)cc1`: 1.2 µM, 0.8 µM and 5.5 µM.
The matching figures for `C1=C(/C=C/c2ccccc2)N2CCCN=C2c2ccccc21`: 4.1 µM, above 10 µM and above 10 µM.
The matching figures for `CCCCC1=C(c2ccc(CCc3ccccc3)cc2)N2CCCN=C2c2ccccc21`: 0.3 µM, 0.2 µM and 2.7 µM.
As to `CC(C)(C)c1ccc(C2=Cc3ccc(NC(=O)NC4CCCCC4)cc3C3=NCCCN23)cc1`, the figures for the IC50 in series [1] and in series [2] were 2.1 µM and 1.7 µM, respectively. Further, in series [3], the CC50 was 4.8 µM.
Consider `Clc1ccc(C2=Cc3ccccc3C3=NCCCN23)cc1`, for which the IC50 in series [4] is above 10 µM; in series [1], 5.5 µM. Further, the CC50 in series [3] was above 10 µM.
`c1ccc(CCc2ccc(C3=C(Cc4ccccc4)c4ccccc4C4=NCCCN43)cc2)cc1`: the results for the IC50 in series [1] and in series [2] were 0.9 µM and 0.6 µM, respectively. Moreover, the CC50 in series [3] was determined as 2.2 µM.
As for `CN(C)CCC1=C(c2ccc(C(C)(C)C)cc2)N2CCCN=C2c2ccccc21`, the IC50 in series [1] and in series [2] was above 10 µM each time. The CC50 in series [3] is above 10 µM.
As for `CC(C)(C)c1ccc(C2=Cc3ccc(N)cc3C3=NCCCN23)cc1`, the half-maximal inhibitory concentration (IC50) in series [1] was determined as 3 µM; in series [2], 1.7 µM. In series [3], the CC50 was 7.8 µM.
Turning to `Clc1ccc(OCC2=Cc3ccccc3C3=NCCCN23)cc1`, the IC50 was 9 µM in series [4] and above 25 µM in series [1]. In series [3], the CC50 is above 10 µM.
For `C[Si](C)(C)c1ccc(C2=Cc3ccccc3C3=NCCCN23)cc1` the same measures were 0.8 µM, 0.5 µM and 3.2 µM.
Regarding `C1=C(c2ccc(-c3ccccc3)cc2)N2CCCN=C2c2ccccc21`, the IC50 in series [4] worked out at 1.5 µM; in series [1], 1.7 µM. Also, in series [3], the CC50 worked out at 3.9 µM.
For `CC1=Cc2ccccc2C2=NCCCN12` the same measures were above 10 µM, above 25 µM and above 10 µM.
The matching figures for `COc1cc(C2=Cc3ccccc3C3=NCCCN23)cc(OC)c1OC`: above 10 µM, above 25 µM and above 10 µM.
